The source made the active and inactive calls. The rule behind the calls is not given here. Bounds are passed on as bounds.

We go through 18 molecules from ChEMBL document CHEMBL5154861, “Overcoming Paradoxical Kinase Priming by a Novel MNK1 Inhibitor” (J Med Chem, 2022).

For data set [1], the target named is T1, MAP kinase-interacting serine/threonine-protein kinase 1 (Homo sapiens, UniProt Q9BUB5). Briefly: Inhibition of human recombinant full length GST-tagged MNK1 expressed in baculovirus expression system assessed as residual activity at 10 uM using S6 peptide as substrate in presence of [gamma-33P]-ATP incubated for 60 mins by radiometric scintillation counting method relative to control. Put shortly:
(§1)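 Radiometric 33PanQinase assay at 10 μM compound (final 1% DMSO). The buffer was 70 mM HEPES-NaOH pH 7.5 with 3 mM MgCl2, 3 mM MnCl2, 3 μM orthovanadate, 1.2 mM DTT and 50 μg/mL PEG20000. […] Reactions ran 60 min at 30 °C, were stopped with 2% H3PO4 and read by scintillation. Residual activity was calculated against high/low controls.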
Target sequence in this assay (Q9BUB5 whole entry, looked up): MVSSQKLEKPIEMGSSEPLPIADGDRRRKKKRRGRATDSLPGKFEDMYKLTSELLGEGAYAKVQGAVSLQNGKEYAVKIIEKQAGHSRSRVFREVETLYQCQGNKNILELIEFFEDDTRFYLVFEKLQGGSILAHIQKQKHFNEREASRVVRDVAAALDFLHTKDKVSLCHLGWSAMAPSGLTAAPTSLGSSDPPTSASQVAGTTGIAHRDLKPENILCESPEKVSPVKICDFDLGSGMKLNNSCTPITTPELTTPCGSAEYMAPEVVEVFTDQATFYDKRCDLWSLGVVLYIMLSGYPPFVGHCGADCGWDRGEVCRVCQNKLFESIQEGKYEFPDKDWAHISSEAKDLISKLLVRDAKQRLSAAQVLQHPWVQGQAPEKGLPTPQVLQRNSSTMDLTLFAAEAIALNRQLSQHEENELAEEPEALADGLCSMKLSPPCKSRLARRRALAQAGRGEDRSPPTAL

The target in data set [2] is T2, MAP kinase-interacting serine/threonine-protein kinase 2 (Homo sapiens, UniProt Q9HBH9). Briefly: Inhibition of human recombinant full length GST-tagged MNK2 expressed in insect cells assessed as residual activity at 10 uM using S6 peptide as substrate in presence of [gamma-33P]-ATP incubated for 60 mins by radiometric scintillation counting method relative to control. In short, it runs like this:
as §1
Target sequence in this assay (Q9HBH9 whole entry, looked up): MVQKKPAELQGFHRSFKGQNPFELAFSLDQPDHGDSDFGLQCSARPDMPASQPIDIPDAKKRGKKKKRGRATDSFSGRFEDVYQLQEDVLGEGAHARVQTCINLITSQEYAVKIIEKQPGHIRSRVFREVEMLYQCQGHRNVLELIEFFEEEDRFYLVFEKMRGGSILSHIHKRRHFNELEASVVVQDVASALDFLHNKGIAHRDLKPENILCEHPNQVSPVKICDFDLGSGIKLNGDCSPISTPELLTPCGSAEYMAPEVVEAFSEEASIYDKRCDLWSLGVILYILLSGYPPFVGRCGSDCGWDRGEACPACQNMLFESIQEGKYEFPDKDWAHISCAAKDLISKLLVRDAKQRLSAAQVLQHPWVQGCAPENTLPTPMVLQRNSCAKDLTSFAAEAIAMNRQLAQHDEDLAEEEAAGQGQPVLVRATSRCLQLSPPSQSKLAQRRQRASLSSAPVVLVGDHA

The target of data set [3] is T3, MAP kinase-interacting serine/threonine-protein kinase 1/2 (Homo sapiens) (UniProt Q9HBH9+Q9BUB5). Kind of data set: Inhibition of MNK1/MNK2 in human IMR-90 cells assessed as inhibition of eIF4E phosphorylation incubated for 24 hrs by Western blot analysis. Format: cell-based. The settings on record: dose 0.3-10 µM, DDE = dose-dependent effect.
The subject of another data set is MCF7. Kind of data set: Growth inhibition of human MCF7 cells measured after 72 hrs by crystal violet staining based assay. It is filed as functional. Put shortly: (§2)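 Cells were seeded at 6000 cells/cm2, and 24 h later were treated with a range of concentrations (DMSO below 0.5%) for 72 h. They were fixed with 4% formaldehyde for 30 min and stained with 0.5% crystal violet for 15 min. Dye was eluted in 15% acetic acid and read as OD at 595 nm. Results are from three independent experiments, reported as SD; GI50 values were derived from the curves.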

Data set [4] concerns IMR-90. Briefly: Cytotoxicity against human IMR-90 cells assessed as increase in dead cells at 2.5 to 40 uM by Hoechst/propidium iodide staining based microscopic analysis. It is filed as toxicity, cell-based. Particulars: imr-90, 40 µM, dose 2.5-40 µM. In short, it runs like this: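 Cells were grown and treated for 72 h as in the crystal violet assay, with cisplatin and DMSO as controls. Before fixation, PI (2.5 μM) and Hoechst (0.05 mg/mL) were added to the medium for 30 min. At least 100 cells per condition were counted microscopically, and PI-positive cells were scored as a percentage of Hoechst-positive cells. Three independent experiments were done.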

The target in data set [5] is T3, MAP kinase-interacting serine/threonine-protein kinase 1/2 (Homo sapiens). Kind of data set: Inhibition of MNK1/MNK2 in human MCF7 cells assessed as inhibition of eIF4E phosphorylation incubated for 24 hrs by Western blot analysis. Particulars: dose 0.3-10 µM, DDE = dose-dependent effect. It is filed as cell-based.
Data set [6] deals with Eukaryotic translation initiation factor 4E (Homo sapiens) (UniProt P06730). Briefly: Inhibition of eIF4E phosphorylation in human MDA-MB-231 cells at 5 to 20 uM pretreated for 3 hrs followed by UV irradiation and recovery for 40 mins with compound by Western blot analysis. Format: cell-based. The settings on record: dose 5-20 µM, time 220.0 min. In short, it runs like this:
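MDA-MB-231 cells were pretreated with inhibitor for 3 h and then UV-irradiated. They recovered for 40 min at 37 °C with the inhibitor still present. Total lysates were immunoblotted for phospho-eIF4E and pathway markers (p-MNK1, p-p38, p-HSP27, p-ERK, p-p90RSK).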
A general note: Immunoblotting shows a protein as a band on a membrane.

In data set [7] the test system is IMR-90. Briefly: Cytotoxicity against human IMR-90 cells assessed as reduction in cell viability at 20 uM measured after 72 hrs by crystal violet staining based assay. It is filed as toxicity. The settings on record: imr-90, 72 h. Put shortly: as §2
The target of data set [8] is T1, MAP kinase-interacting serine/threonine-protein kinase 1. Kind of data set: Inhibition of MNK1 in human MDA-MB-231 cells assessed as inhibition of eIF4E phosphorylation at 10 uM by Western blot analysis. It is filed as cell-based. Particulars: time 0.5-72 hrs, TDE = time-dependent effect. In short, it runs like this:
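MDA-MB-231 cells were exposed to 10 μM inhibitor for various times. Phospho-eIF4E (Ser209) versus total eIF4E was then assessed by immunoblot of total lysates (20–25 μg protein), with ECL detection.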
Target sequence in this assay (Q9BUB5 whole entry, looked up): as the sequence (Q9BUB5 whole entry, looked up) above

Data set [9] concerns IMR-90. Kind of data set: Cytotoxicity against human IMR-90 cells assessed as reduction in cell viability measured after 72 hrs by crystal violet staining based assay. It is filed as functional. In short, it runs like this:
as §2

The subject of data set [10] is MDA-MB-231. Kind of data set: Growth inhibition of human MDA-MB-231 cells measured after 72 hrs by crystal violet staining based assay. It is filed as functional. Put shortly:
as §2

The next data set deals with MDA-MB-468. Kind of data set: Growth inhibition of human MDA-MB-468 cells measured after 72 hrs by crystal violet staining based assay. Format: functional. In short, it runs like this: as §2
Data set [11] deals with MDA-MB-231. Briefly: Cytotoxicity against human MDA-MB-231 cells assessed as reduction in cell viability measured after 72 hrs by crystal violet staining based assay. It is filed as functional. The settings on record: dose 2.5-40 µM, DDE = dose-dependent effect. Put shortly:
as §2

In data set [12] the target is T3, MAP kinase-interacting serine/threonine-protein kinase 1/2 (Homo sapiens). Briefly: Inhibition of MNK1/MNK2 in human MDA-MB-231 cells assessed as reduction in eIF4E phosphorylation incubated for 24 hrs by Western blot analysis. It is filed as cell-based. Particulars: dose 0.3-10 µM, DDE = dose-dependent effect. In short, it runs like this:
(§3)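 MDA-MB-231 cells, grown in DMEM with 10% heat-inactivated FBS and pen/strep at 37 °C and 5% CO2, were seeded at 6000 cells/cm2 24 h before a 24 h inhibitor exposure. DMSO was kept below 0.5% as the vehicle control. Total lysates (RIPA-type buffer with phosphatase/protease inhibitors, 20–25 μg) were immunoblotted with phospho- and total antibodies at 1:1000, using ECL detection.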

Data set [13] has the same target. Kind of data set: Inhibition of MNK1/MNK2 in human MDA-MB-468 cells assessed as inhibition of eIF4E phosphorylation incubated for 24 hrs by Western blot analysis. Format: cell-based. The settings on record: dose 0.3-10 µM, DDE = dose-dependent effect.
For data set [14] the target is unchanged. Kind of data set: Inhibition of MNK1/MNK2 in human MDA-MB-231 cells assessed as inhibition of eIF4E phosphorylation at 20 uM incubated for 24 hrs by Western blot analysis. It is filed as cell-based. In short, it runs like this: as §3
Data set [15] concerns MDA-MB-231. Briefly: Cytotoxicity against human MDA-MB-231 cells assessed as reduction in cell viability at 20 uM measured after 72 hrs by crystal violet staining based assay relative to control. It is filed as functional. In short, it runs like this: as §2
Data set [16] deals with T1, MAP kinase-interacting serine/threonine-protein kinase 1. Kind of data set: Activation of MNK1 in human MDA-MB-231 cells assessed as increase in ERK expression at 25 to 100 uM incubated for 24 hrs by Western blot analysis. It is filed as cell-based. The settings on record: filed as activator, dose 25-100 µM. In short, it runs like this: as §3
Target sequence in this assay (Q9BUB5 whole entry, looked up): as above
The target is the same in data set [17]. Briefly: Activation of MNK1 in human MDA-MB-231 cells assessed as increase in MNK1 phosphorylation at T209/T214 residues at 1.6 to 100 uM incubated for 24 hrs by Western blot analysis. Format: cell-based. Particulars: filed as activator, dose 1.6-100 µM. In short, it runs like this: as §3
Target sequence in this assay (Q9BUB5 whole entry, looked up): as above
The next data set relates to HEK293. Kind of data set: Potentiation of MNK1/eIF4E interaction in HEK293 cells assessed as increase in MNK1 phosphorylation at T209/T214 residues at 100 nM preincubated for 24 hrs followed by UV irradiation and recovery for 40 mins by immunoprecipitation based Western blot assay. Format: cell-based. Particulars: Homo sapiens, filed as activator, in the assay text read “MNK1/eIF4G interaction” for “MNK1/eIF4E interaction”. Put shortly:
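HEK-293 cells were exposed to DMSO or inhibitor (100 nM) for 24 h, irradiated with UV at 60 J/m2 and recovered for 40 min at 37 °C. Endogenous eIF4G was immunoprecipitated from about 2 mg of precleared NP-40 lysate on protein A beads overnight at 4 °C. The IP and input were immunoblotted for MNK1 and p-MNK1.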

In data set [18] the target is T1, MAP kinase-interacting serine/threonine-protein kinase 1. Kind of data set: Inhibition of human recombinant full length GST-tagged MNK1 expressed in baculovirus expression system using S6 peptide as substrate in presence of [gamma-33P]-ATP incubated for 60 mins by radiometric scintillation counting method. In short, it runs like this: (§4)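 Ten compound concentrations from 5 × 10–5 to 1.5 × 10–9 M were tested, and residual activity was calculated from cpm relative to high and low controls.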
Target sequence in this assay (Q9BUB5 whole entry): as the sequence (Q9BUB5 whole entry, looked up) above

The species entered for another data set is Homo sapiens. Kind of data set: Selectivity ratio of IC50 for inhibition of human recombinant full length GST-tagged MNK2 to IC50 for inhibition of human recombinant full length GST-tagged MNK1. In short, it runs like this:
as §4

The target of data set [19] is T2, MAP kinase-interacting serine/threonine-protein kinase 2. Kind of data set: Inhibition of human recombinant full length GST-tagged MNK2 expressed in insect cells using S6 peptide as substrate in presence of [gamma-33P]-ATP incubated for 60 mins by radiometric scintillation counting method. In short, it runs like this: as §4
Target sequence in this assay (Q9HBH9 whole entry): as the sequence (Q9HBH9 whole entry, looked up) above

Sequence of Eukaryotic translation initiation factor 4E (Homo sapiens) (P06730 whole entry): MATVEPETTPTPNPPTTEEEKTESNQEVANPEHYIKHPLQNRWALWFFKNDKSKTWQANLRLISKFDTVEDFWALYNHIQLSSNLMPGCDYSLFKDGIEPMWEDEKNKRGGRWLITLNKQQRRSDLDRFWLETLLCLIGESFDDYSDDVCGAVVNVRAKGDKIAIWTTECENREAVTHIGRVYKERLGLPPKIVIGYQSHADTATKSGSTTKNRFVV

As to `Nc1n[nH]c2ncccc12`, the Activity in [1] was 95%; in data set [2] it was 102%.

As to `Nc1n[nH]c2nc(-c3ccccc3)cc(-c3ccccc3)c12`, the inhibition result in data set [3] is “Dde”; in [5], “Dde”; in data set [8], “Tde”; in [12], “Dde”; in data set [13] it was “Dde”. The GI50 in the data set on MCF7 is 8.46 µM; in the data set with IMR-90 [9] it was above 40 µM; in the data set with MDA-MB-231 [10] it was 15.1 µM; in the data set with MDA-MB-468 it was 14.5 µM. The Activity result in the data set with IMR-90 [4] is “Non-Toxic”; in the data set on IMR-90 [7] it was “Non-Toxic”; in the data set with MDA-MB-231 [11], “Dde”; in data set [1] it was 14%; in the data set on MDA-MB-231 [15] it was 60%; in data set [2] it was 52%. For the same molecule, the inhibition entry in data set [6] and in data set [14] was “Active” throughout.

Consider `COc1ccc(-c2cc(-c3ccc(OC)cc3)c3c(N)n[nH]c3n2)cc1`, for which the figures for the Activity in data set [1] and in data set [2] were 60% and 101%, respectively.

For the molecule `Cc1cc(Nc2cc(N)ncn2)c(=O)n2c1C(=O)NC21CCCCC1`, the outcome (in data set [16]; in [17]; in the data set on HEK293) was Active.

Consider `COc1ccc(-c2cc(-c3ccccc3)nc3[nH]nc(N)c23)cc1`, for which the Activity in data set [1] came out at 25%; in [2], 74%.

In the case of `COc1ccc(-c2cc(-c3cccc(OC)c3)nc3[nH]nc(N)c23)cc1`, the values for the Activity in data set [1] and in data set [2] were 41% and 92%, respectively.

For the molecule `COc1ccc(-c2cc(-c3ccccc3OC)nc3[nH]nc(N)c23)cc1`, the Activity in data set [1] was found to be 63%; in data set [2] it was 109%.

Regarding `Cn1nc(N)c2c(-c3ccccc3)cc(-c3ccccc3)nc21`, the Activity came to 80% in data set [1] and 117% in data set [2].

On to `COc1ccc(-c2cc(-c3ccc(C)cc3)c3c(N)n[nH]c3n2)cc1`, for which the Activity in data set [1] was 45%; in data set [2], 82%.

Take `Nc1c2c(-c3ccccc3)c(Cl)c(Cl)nc2nn1-c1ccccc1`: the results for the Activity in data set [1] and in data set [2] were 103% and 102%, respectively.

Consider `COc1ccc(-c2cc(-c3ccccc3)nc3c2c(N)nn3C)cc1`, for which the Activity came out at 102% in data set [1] and 145% in [2].

Consider `Nc1c2cc(-c3c(Cl)cccc3Cl)c(Cl)nc2nn1-c1ccccc1`, for which the Activity came to 97% in data set [1] and 99% in data set [2].

Take `COc1ccccc1-c1cc(-c2ccc(C)cc2)c2c(N)n[nH]c2n1`: the Activity in data set [1] was determined as 61%; in data set [2], 123%.

As for `COc1ccc(-c2cc(-c3ccc(OC)cc3)c3c(N)nn(C)c3n2)cc1`, the Activity in data set [1] worked out at 94%; in [2], 154%.

Consider `COc1cccc(-c2cc(-c3ccc(F)cc3)c3c(N)n[nH]c3n2)c1`, for which the Activity in data set [1] amounted to 51%; in [2] it was 82%.

Consider `COc1cccc(-c2cc(-c3ccccc3)c3c(N)n[nH]c3n2)c1`, for which the IC50 in data set [18] stood at 4.2 µM; in data set [19], 22 µM. In the data set filed under Homo sapiens, the Ratio IC50 was 4. For the same molecule, the inhibition entry in data set [12] was “Dde”. For the same molecule, the Activity in data set [1] was determined as 38%; in data set [2], 74%.

For `Nc1n[nH]c2nc(-c3ccccc3)cc(-c3ccc(F)cc3)c12`, the IC50 in data set [18] turned out to be 1.3 µM; in data set [19], 4.1 µM. In the data set filed under Homo sapiens, the Ratio IC50 is 4. Further, the inhibition result in data set [12] is “Dde”. Besides, the Activity in data set [1] was determined as 31%; in [2], 62%.

Take `Cn1nc(N)c2cccnc21`: the Activity was found to be 106% in data set [1] and 95% in data set [2].

What is called GI50 is the concentration giving 50% growth inhibition. Usually IC50 stands for the concentration at which inhibition is half-maximal.
